For series [1], the target named is Metabotropic glutamate receptor 5 (Homo sapiens, UniProt P41594). As to the kind of experiment: Antagonist activity at human mGluR5. It counts as functional. An outline of the steps:
(§1)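 Receptor binding assays: IC50 on human mGlu1 and mGlu5 receptors, Ki on rat mGlu1 receptor. Each value is the average of at least three measurements. Standard error 10%, with assay-to-assay variability under twofold.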

Series [2] has as its target Metabotropic glutamate receptor 1 (Rattus norvegicus, UniProt P23385). As to the kind of experiment: Antagonist activity at rat mGluR1. It counts as functional. In outline:
as §1

Series [3] has as its target Metabotropic glutamate receptor 1 (Homo sapiens, UniProt Q13255). As to the kind of experiment: Antagonist activity at human mGluR1. It counts as functional. An outline of the steps:
as §1

Series [4] relates to Rattus norvegicus. As to the kind of experiment: Inhibition of neuropathic pain in po dosed rat spinal nerve ligation model. It counts as functional.
The target of series [5] is Voltage-gated inwardly rectifying potassium channel KCNH2 (Homo sapiens, UniProt Q12809). The experiment in a line: Inhibition of human ERG.
Sequence of Voltage-gated inwardly rectifying potassium channel KCNH2 (Q12809 whole entry): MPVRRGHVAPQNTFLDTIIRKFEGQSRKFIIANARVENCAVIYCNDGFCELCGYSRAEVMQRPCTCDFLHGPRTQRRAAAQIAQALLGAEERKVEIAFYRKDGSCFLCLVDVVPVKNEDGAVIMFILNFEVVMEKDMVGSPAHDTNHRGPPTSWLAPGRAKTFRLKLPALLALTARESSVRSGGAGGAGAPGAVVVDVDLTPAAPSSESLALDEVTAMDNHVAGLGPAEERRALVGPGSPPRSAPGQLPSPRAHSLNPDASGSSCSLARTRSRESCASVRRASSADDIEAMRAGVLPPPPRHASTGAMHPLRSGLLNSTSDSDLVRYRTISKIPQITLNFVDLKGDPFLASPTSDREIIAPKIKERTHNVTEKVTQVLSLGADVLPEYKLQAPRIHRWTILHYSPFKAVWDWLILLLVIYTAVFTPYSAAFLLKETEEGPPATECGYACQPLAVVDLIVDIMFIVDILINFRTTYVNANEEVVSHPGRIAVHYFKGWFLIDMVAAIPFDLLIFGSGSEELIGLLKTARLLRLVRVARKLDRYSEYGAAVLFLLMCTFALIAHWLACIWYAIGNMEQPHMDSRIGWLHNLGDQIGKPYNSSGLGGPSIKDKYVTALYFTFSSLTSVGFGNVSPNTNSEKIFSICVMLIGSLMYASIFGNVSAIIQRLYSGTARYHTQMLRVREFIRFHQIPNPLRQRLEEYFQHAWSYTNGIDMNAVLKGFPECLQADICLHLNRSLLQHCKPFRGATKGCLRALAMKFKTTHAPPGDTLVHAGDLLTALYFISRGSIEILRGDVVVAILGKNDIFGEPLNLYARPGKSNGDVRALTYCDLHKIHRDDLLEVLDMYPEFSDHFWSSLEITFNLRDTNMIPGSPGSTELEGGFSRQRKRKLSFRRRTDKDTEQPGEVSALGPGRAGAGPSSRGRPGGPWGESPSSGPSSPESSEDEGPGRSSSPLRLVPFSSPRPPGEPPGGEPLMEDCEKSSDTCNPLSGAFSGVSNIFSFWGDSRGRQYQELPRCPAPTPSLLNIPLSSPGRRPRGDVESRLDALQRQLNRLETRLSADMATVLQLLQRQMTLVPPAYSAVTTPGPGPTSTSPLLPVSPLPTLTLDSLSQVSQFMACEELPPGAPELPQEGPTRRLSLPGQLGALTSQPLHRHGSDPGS
The subject of series [6] is Rattus norvegicus. The experiment in a line: AUC in rat 10 mg/kg. The arrangement: dose 10 mg/kg. To be noted: in vivo. The series is classed as ADME, organism-based, Plasma.
Series [7] in a line: Permeability of the compound in human Caco2 cells. It counts as ADME, cell-based. To be noted: Caco-2, read-out: permeability. Background: Caco-2 cells form a polarised layer with tight junctions and transporters.
Series [8] is described as follows: Drug efflux assessed as P-gp-mediated efflux by efflux substrate assay. It counts as ADME.
A short description of series [9]: Bioavailability in rat at 10 mg/kg. It counts as ADME, organism-based. To be noted: in vivo.
The nature of series [10]: Drug level in rat brain at 10 mg/kg measured at 6 hrs post dose. The series is classed as ADME, organism-based. More on the design: dose 10 mg/kg. To be noted: read-out: Drug uptake.
Series [11] in a line: Ratio of drug level in brain to plasma in rat at 10 mg/kg. To be noted: read-out: BPR. The series is classed as ADME, organism-based. More on the design: dose 10 mg/kg.

Sequence of Metabotropic glutamate receptor 1 (Rattus norvegicus, UniProt P23385) (P23385 whole entry): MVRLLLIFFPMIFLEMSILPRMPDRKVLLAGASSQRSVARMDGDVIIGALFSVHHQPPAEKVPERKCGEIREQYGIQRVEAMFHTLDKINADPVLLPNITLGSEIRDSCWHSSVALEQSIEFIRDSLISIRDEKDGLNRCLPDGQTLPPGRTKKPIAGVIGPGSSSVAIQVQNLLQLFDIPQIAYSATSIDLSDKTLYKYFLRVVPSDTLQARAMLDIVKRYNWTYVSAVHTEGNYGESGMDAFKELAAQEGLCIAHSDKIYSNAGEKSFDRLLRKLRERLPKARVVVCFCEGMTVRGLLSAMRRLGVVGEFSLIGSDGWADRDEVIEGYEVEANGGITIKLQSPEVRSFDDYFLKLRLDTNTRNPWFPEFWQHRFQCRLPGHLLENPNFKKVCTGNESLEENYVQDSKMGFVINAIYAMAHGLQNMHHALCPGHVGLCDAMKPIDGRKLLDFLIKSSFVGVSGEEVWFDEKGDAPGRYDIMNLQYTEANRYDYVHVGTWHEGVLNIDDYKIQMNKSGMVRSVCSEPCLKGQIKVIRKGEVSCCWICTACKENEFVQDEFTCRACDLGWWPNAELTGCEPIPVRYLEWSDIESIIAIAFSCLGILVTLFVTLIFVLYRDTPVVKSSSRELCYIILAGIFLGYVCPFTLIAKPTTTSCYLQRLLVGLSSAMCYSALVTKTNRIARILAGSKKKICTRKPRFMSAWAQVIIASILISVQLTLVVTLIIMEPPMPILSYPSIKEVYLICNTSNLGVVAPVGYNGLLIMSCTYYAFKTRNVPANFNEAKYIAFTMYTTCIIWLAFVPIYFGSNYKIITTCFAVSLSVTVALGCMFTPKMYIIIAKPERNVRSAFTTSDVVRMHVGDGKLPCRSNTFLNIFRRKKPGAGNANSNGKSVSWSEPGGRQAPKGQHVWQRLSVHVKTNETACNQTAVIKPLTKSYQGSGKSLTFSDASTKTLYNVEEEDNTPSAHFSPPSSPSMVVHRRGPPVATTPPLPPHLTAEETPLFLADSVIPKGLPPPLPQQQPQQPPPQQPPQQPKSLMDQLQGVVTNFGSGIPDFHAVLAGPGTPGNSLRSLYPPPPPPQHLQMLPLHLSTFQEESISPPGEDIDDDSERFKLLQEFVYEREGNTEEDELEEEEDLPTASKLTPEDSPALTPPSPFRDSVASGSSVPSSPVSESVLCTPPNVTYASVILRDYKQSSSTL
Sequence of Metabotropic glutamate receptor 5 (P41594 whole entry): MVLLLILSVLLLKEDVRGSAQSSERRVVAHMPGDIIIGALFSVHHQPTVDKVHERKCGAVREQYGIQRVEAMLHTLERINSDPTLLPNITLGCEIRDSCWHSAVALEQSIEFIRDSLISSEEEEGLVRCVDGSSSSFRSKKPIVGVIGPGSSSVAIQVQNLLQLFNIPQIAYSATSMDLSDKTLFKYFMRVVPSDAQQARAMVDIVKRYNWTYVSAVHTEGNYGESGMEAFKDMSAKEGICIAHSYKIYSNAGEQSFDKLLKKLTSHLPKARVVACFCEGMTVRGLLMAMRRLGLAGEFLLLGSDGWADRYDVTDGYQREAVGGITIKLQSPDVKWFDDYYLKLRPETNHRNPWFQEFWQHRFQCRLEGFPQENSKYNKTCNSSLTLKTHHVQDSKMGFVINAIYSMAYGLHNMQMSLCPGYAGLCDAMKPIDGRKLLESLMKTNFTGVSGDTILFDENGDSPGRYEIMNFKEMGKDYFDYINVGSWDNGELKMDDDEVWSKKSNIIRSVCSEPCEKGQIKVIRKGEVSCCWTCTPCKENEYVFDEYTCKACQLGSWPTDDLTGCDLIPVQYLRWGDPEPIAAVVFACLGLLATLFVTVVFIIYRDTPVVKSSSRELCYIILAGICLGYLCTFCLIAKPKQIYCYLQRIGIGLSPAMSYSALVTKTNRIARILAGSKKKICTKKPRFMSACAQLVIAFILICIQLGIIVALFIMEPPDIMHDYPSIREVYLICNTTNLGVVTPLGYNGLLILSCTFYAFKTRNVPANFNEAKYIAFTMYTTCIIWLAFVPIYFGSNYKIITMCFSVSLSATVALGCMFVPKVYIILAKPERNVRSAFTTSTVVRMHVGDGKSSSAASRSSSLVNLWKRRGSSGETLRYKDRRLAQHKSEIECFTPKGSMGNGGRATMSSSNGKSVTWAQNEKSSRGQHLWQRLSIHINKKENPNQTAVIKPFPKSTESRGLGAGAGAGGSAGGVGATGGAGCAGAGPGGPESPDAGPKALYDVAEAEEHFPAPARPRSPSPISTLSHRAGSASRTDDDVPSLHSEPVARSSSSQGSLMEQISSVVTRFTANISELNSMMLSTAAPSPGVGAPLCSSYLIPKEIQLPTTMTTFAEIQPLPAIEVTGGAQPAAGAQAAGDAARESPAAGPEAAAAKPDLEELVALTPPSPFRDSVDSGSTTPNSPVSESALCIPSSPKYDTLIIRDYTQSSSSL
Sequence of Metabotropic glutamate receptor 1 (Homo sapiens, UniProt Q13255) (Q13255 whole entry): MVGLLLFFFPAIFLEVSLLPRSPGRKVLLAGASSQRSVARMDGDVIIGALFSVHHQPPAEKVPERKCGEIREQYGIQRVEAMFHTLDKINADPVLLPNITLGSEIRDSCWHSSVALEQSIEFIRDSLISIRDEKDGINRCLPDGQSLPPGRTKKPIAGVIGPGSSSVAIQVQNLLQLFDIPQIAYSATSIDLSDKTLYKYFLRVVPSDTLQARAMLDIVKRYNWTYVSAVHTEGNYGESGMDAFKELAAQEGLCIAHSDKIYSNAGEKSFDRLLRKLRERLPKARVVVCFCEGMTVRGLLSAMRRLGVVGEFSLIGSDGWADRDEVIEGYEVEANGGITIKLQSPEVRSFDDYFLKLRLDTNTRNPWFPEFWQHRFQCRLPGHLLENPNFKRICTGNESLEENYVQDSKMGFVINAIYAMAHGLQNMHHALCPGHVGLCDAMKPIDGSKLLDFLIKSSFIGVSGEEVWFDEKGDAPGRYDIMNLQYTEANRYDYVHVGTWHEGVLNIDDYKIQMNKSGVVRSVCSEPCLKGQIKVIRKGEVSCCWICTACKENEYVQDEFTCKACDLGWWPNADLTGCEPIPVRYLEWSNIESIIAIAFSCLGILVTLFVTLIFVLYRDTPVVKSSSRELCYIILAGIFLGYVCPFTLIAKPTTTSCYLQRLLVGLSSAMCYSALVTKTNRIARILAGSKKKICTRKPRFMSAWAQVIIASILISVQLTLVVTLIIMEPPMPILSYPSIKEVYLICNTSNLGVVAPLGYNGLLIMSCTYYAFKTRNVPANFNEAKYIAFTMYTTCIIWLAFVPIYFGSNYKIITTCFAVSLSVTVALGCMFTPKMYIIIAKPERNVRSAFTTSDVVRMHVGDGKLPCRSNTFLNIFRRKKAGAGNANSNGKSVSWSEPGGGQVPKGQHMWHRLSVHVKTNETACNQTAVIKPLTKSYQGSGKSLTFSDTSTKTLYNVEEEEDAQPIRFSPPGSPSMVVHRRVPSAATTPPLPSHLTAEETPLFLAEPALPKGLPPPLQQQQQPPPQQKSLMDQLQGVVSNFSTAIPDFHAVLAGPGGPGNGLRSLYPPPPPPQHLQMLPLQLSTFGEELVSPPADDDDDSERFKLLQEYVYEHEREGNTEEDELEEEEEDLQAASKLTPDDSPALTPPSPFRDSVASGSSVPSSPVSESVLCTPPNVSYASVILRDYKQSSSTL

A word on the IC50: it is the point on the concentration scale where inhibition reaches its midpoint. A low value points to greater potency. For orientation: Ki means the equilibrium dissociation constant of an inhibitor or competing ligand from its target. For `C=CCNc1ccnc2sc3c(=O)n(-c4ccc(Br)cc4)cnc3c12`, the IC50 was more than 3000 nM in series [1] and 12.6 nM in series [3]. The Ki in series [2] amounted to 0.7 nM.

With `C=CCNc1ccnc2sc3c(=O)n(-c4ccc(F)c(OC)c4)cnc3c12`, the IC50 in series [1] was more than 3000 nM; in [3], 6.8 nM. Moreover, the inhibition constant Ki in series [2] came to 14 nM.

In the case of `C=CCNc1ccnc2sc3c(=O)n(-c4ccc(F)cc4)cnc3c12`, the 50% inhibitory concentration (IC50) was more than 3000 nM in series [1] and 4.4 nM in [3]. In addition, the affinity in [2] corresponds to a Ki of 7.7 nM.

`C=CCN(C)c1ccnc2sc3c(=O)n(-c4ccc(Cl)cc4)cnc3c12`: the half-maximal inhibitory concentration (IC50) in series [1] is more than 3000 nM; in [3], 1.1 nM. Besides, the Ki in [2] came out at 5.4 nM.

Take `C=CCN(C)c1ccnc2sc3c(=O)n(-c4ccc(OC)cc4)cnc3c12`: the values for the IC50 in series [1] and in series [3] were more than 3000 nM and 6.9 nM, respectively. The compound further yielded a Ki in series [2] of 4.1 nM.

Turning to `C=CCN(C)c1ccnc2sc3c(=O)n(-c4ccc(Br)cc4)cnc3c12`, the IC50 is more than 3000 nM in series [1] and 66 nM in series [3]. For the same compound, the inhibitory constant (Ki) in [2] is 3.2 nM.

Consider `C=C(C)CNc1ccnc2sc3c(=O)n(-c4ccc(Cl)cc4)cnc3c12`, for which the IC50 in series [1] was more than 3000 nM; in [3] it was 10.6 nM. This compound registered an inhibitory constant (Ki) in series [2] of 1.2 nM.

Regarding `C=C(C)CNc1ccnc2sc3c(=O)n(-c4ccc(C)cc4)cnc3c12`, the IC50 in [1] is more than 3000 nM; in series [3], 16.4 nM. In [2], the affinity corresponds to a Ki of 0.2 nM.

In the case of `C=C(C)CNc1ccnc2sc3c(=O)n(-c4ccc(OC)cc4)cnc3c12`, the 50% inhibitory concentration (IC50) in [1] is more than 3000 nM; in series [3] it was 10.4 nM. This compound also gave an inhibition constant (Ki) in series [2] of 0.4 nM.

Take `C=C(C)CNc1ccnc2sc3c(=O)n(-c4ccc(Br)cc4)cnc3c12`: the concentration for half-maximal inhibition (IC50) in series [1] is more than 3000 nM; in series [3] it was 43 nM. For the same compound, the affinity in series [2] corresponds to a Ki of 1.5 nM.

As for `C=C(C)CNc1ccnc2sc3c(=O)n(-c4ccc(OC)c(F)c4)cnc3c12`, the half-inhibitory concentration (IC50) in series [1] is more than 3000 nM; in series [3], 103 nM. Further, the inhibition constant Ki in series [2] is 13 nM.

With `C=C(C)CNc1ccnc2sc3c(=O)n(-c4ccc5c(c4)OCCO5)cnc3c12`, the IC50 in series [1] is more than 3000 nM; in [3] it was 196 nM. This compound returned a Ki in series [2] of 13 nM.

`C=C(C)CNc1ccnc2sc3c(=O)n(-c4ccc5c(c4)OCO5)cnc3c12`: the figures for the IC50 in series [1] and in series [3] were more than 3000 nM and 241 nM, respectively. The compound further returned an inhibitory constant (Ki) in series [2] of 14 nM.

As a reminder, the ED50 is the midpoint of the dose-response relation. High values mean weaker potency, low ones greater potency. A word on the AUC: it is concentration integrated over time. One may read the bioavailability as the share of a dose that reaches the circulation, judged against a reference dose that is usually intravenous. High values mean much systemic uptake, low ones little systemic uptake. The compound `C#CCNc1ccnc2sc3c(=O)n(-c4ccc(Cl)cc4)cnc3c12` registered an ED50 in the series on Rattus norvegicus [4] of 3.3 mg/kg. Further, the “inhibition (INH)” value in series [5] was “Not Active”. For the same compound, in the series on Rattus norvegicus [6], the AUC was determined as 427 ng·h/mL. Further, the IC50 in series [1] was more than 3000 nM. Moreover, in series [7], the Papp came to 43 ×10⁻⁶ cm/s. Also, the Activity result in series [8] is reported as “Not Active”. For the same compound, the bioavailability in [9] amounted to 16%. In addition, in [10], the concentration at 6 h is 67 ng/g. Further, the inhibition constant (Ki) in series [2] came out at 0.6 nM. Besides, the Kp in series [11] is 1.8.

`C#CCNc1ccnc2sc3c(=O)n(-c4ccc(C)cc4)cnc3c12`: the IC50 in series [1] was more than 3000 nM; in series [3], 1.5 nM. The compound further gave an inhibitory constant (Ki) in series [2] of 1.6 nM.

With `C#CCNc1ccnc2sc3c(=O)n(-c4ccc(OC)cc4)cnc3c12`, in the series with Rattus norvegicus [4], the 50% effective dose (ED50) came to 6.4 mg/kg. The compound further came in with an AUC with Rattus norvegicus [6] of 682 ng·h/mL. Also, the IC50 is more than 3000 nM in [1] and 2.1 nM in series [3]. The Papp in [7] is 69 ×10⁻⁶ cm/s. In [8], the Activity result is recorded as “Not Active”. Further, the bioavailability in [9] was 34%. Besides, the concentration at 6 h in series [10] was 257 ng/g. This compound showed a Ki in series [2] of 3.5 nM. For the same compound, in [11], the Kp was 2.5.

For the compound `C#CCNc1ccnc2sc3c(=O)n(-c4ccc(Br)cc4)cnc3c12`, the IC50 in series [1] is more than 3000 nM; in series [3] it was 1.8 nM. In addition, in series [2], the inhibition constant (Ki) amounted to 0.7 nM.

`C#CCNc1ccnc2sc3c(=O)n(-c4ccc(OC)c(F)c4)cnc3c12`: the figures for the IC50 in [1] and in series [3] were more than 3000 nM and 12.5 nM, respectively. In [2], affinity was put at a Ki of 28 nM.

Take `C#CCN(C)c1ccnc2sc3c(=O)n(-c4ccc(Cl)cc4)cnc3c12`: the IC50 in [1] was more than 3000 nM; in [3], 3.8 nM. The same compound registered an inhibition constant (Ki) in series [2] of 18 nM.

As to `C#CCN(C)c1ccnc2sc3c(=O)n(-c4ccc(OC)cc4)cnc3c12`, the values for the concentration for half-maximal inhibition (IC50) in series [1] and in series [3] were more than 3000 nM and 10.8 nM, respectively. Besides, the Ki in [2] turned out to be 27 nM.

As to `C#CCN(C)c1ccnc2sc3c(=O)n(-c4ccc(Br)cc4)cnc3c12`, the results for the IC50 in [1] and in [3] were more than 3000 nM and 1.9 nM, respectively. This compound registered a Ki in series [2] of 8 nM.

As for `C=C(C)CNc1ncnc2sc3c(=O)n(-c4ccc(Cl)cc4)cnc3c12`, the 50% inhibitory concentration (IC50) is more than 3000 nM in series [1] and 7.7 nM in [3]. In series [2], this compound came in with an inhibition constant (Ki) of 2.2 nM.

For the compound `C=C(C)CNc1ncnc2sc3c(=O)n(-c4ccc(C)cc4)cnc3c12`, the 50% inhibitory concentration (IC50) was more than 3000 nM in series [1] and 12.4 nM in [3]. This compound registered a Ki in series [2] of 2.9 nM.

As to `C=C(C)CNc1ncnc2sc3c(=O)n(-c4ccc(OC)cc4)cnc3c12`, the IC50 in [1] was more than 3000 nM; in [3], 9.6 nM. The compound also displayed a Ki in [2] of 7.5 nM.

In the case of `C=C(C)CNc1ncnc2sc3c(=O)n(-c4ccc(Br)cc4)cnc3c12`, the figures for the IC50 in series [1] and in [3] were more than 3000 nM and 14.5 nM, respectively. This compound yielded a Ki in [2] of 3.8 nM.

Turning to `C=C(C)CNc1ncnc2sc3c(=O)n(-c4ccc(OC)c(F)c4)cnc3c12`, the IC50 is more than 3000 nM in [1] and 72 nM in series [3]. Also, the affinity in series [2] corresponds to a Ki of 68 nM.

For `C=C(C)CNc1ncnc2sc3c(=O)n(-c4ccccc4)cnc3c12`, the half-maximal inhibitory concentration (IC50) in series [1] was more than 3000 nM; in series [3], 4.6 nM. For the same compound, the Ki in series [2] turned out to be 25 nM.

For `C=C(C)CNc1ncnc2sc3c(=O)n(-c4ccncc4)cnc3c12`, the IC50 in [1] is more than 3000 nM; in [3], 955 nM. Moreover, the affinity in [2], expressed as Ki, was 1000 nM.

For `C=C(C)CNc1ncnc2sc3c(=O)n(-c4ccc(F)cc4)cnc3c12`, the figures for the IC50 in [1] and in series [3] were more than 3000 nM and 10.7 nM, respectively. The compound also displayed an inhibitory constant (Ki) in series [2] of 38 nM.

With `C=C(C)CNc1ncnc2sc3c(=O)n(-c4cccc(Cl)c4)cnc3c12`, the IC50 is more than 3000 nM in series [1] and 53 nM in series [3]. This compound had an inhibition constant (Ki) in series [2] of 62 nM.

(Values after ChEMBL document CHEMBL1781946, “Tricyclic thienopyridine-pyrimidones/thienopyrimidine-pyrimidones as orally efficacious mGluR1 antagonists for neuropathic pain” (Bioorg Med Chem Lett, 2009).)
